Bioassay records as filed in PubChem.
CHOP UPR activ – activators of apoptotic CHOP UPR arm, primary screen, cell-based, CHO-CHOP luciferase reporter, luminescence, uHTS | 330,000 compounds, 0.34% hits | UPR activation; percent of tunicamycin response over DMSO baseline | activation, % at 10 µM;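 active means at 10 µM dose, activation of 40% or more, normalized to positive control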;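 further: 100% = tunicamycin at 10 µg/mL and 0% = DMSO alone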
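System: CHO-CHOP luciferase reporter cell line | Buffer or medium: F12 medium containing 10% fetal bovine serum | Doses: One dose, 10 µM in 0.5% DMSO | Times: 6 h compound exposure at 37 °C after overnight seeding | Signal: Luciferase luminescence | Read-out: % activation vs tunicamycin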
B2AR ag – beta2AR agonists driving receptor internalization, primary screen, cell-based, FAP fluorogen, flow cytometry; 340,000 compounds, 0.43% hits; AID 504454, 2011; Am2.2-beta2AR cells; response, % (test concentration not listed); Beta-2 adrenergic receptor (Homo sapiens), P07550;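 active means response above a set limit, near 3 SD of response in nonfluorescent compounds, cut at about 42% in these data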
CHOP inh – inhibitors of CHOP promoter induction, primary screen, cell-based, unfolded protein response, luciferase reporter; AID 2732, 2010; 220,000 compounds, 3.8% hits; CHO-K1 CHOP-promoter luciferase, tunicamycin-induced, 15-18 h; inhibition, % at 10 µM;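 active means compounds that reduced the stress-induced luciferase reporter signal by more than about 70% of percent inhibition, limit read from the data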;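 further: 0% = tunicamycin plus vehicle and 100% = wells without tunicamycin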
UPR XBP1 act – activators of adaptive XBP1 UPR arm, primary screen, cell-based, CHO-XBP1 luciferase reporter, luminescence, uHTS; IRE1-XBP1 UPR activation; percent of tunicamycin response, DMSO as zero; activation, % at 20 µM; 330,000 compounds, 0.33% hits; AID 463104, 2010;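 active means versus positive control, 20 µM dose yields 30% or more activation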;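 further: 100% = tunicamycin at 10 µg/mL and 0% = DMSO only wells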
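Material: CHO cell line with stable XBP1 luciferase reporter; buffer or medium: F12 medium containing 10% fetal bovine serum; compound: single point, 20 µM final compound, 1% DMSO; incubation: 6 h treatment, 37 °C; measured by: glow luminescence from Steady-Glo reagent; evaluation: activation, % of tunicamycin; control set: tunicamycin high, DMSO low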
VLA-4 inh – inhibition in human VLA-4 binding assay, primary screen, VLA-4 allosteric modulator project, MLPCN library, flow cytometry, VLA-4 expressing cells | AID 2557, 2010 | Integrin alpha-4 (Homo sapiens), P13612 | 330,000 compounds, 0.2% hits | ligand binding flow cytometry | inhibition, % (about 7 µM as worked out from the volumes in the protocol); in the data active means inhibition above about 50%
Target sequence (P13612 whole entry, looked up): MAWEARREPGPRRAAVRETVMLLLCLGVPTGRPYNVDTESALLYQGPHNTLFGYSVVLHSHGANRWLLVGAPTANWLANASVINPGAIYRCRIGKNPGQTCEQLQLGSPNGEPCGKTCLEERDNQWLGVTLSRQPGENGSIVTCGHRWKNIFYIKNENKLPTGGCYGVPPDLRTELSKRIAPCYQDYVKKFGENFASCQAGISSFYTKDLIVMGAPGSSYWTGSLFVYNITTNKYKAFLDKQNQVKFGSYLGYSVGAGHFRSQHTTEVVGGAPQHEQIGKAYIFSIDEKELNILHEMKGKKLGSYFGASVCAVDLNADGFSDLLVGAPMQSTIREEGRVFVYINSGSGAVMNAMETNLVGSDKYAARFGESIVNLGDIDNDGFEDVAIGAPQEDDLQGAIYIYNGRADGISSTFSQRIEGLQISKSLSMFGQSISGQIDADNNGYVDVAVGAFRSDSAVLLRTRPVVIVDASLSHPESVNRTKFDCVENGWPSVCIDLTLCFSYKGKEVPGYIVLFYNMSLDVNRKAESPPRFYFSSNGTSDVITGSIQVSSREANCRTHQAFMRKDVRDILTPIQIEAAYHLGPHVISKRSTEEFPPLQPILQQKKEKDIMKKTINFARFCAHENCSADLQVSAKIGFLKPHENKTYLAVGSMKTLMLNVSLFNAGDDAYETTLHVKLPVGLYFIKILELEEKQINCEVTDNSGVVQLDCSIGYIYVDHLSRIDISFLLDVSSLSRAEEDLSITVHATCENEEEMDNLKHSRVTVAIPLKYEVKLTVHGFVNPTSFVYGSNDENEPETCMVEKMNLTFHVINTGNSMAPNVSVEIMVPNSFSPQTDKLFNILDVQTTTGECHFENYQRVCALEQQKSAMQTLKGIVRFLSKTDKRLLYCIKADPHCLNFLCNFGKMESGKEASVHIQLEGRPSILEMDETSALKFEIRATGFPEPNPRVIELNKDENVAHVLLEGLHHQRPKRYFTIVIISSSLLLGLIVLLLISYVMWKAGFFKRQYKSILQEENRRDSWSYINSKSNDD
VLA-4 mod pick – retest of VLA-4 allosteric modulators, confirmation, cell-based, cherry-picked plates, U937, HUTS-21 LIBS antibody | shares compounds with VLA-4 inh | U937 cells, HUTS-21 LIBS mAb binding, flow cytometry; LDV ligand present at threefold Kd | inhibition, % at 6.7 µM | 1,300 compounds, 2% hits | AID 2813, 2010; in the data active means inhibition above about 40%;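 further: 0% = ligand without compound and 100% = no ligand background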
Active calls of the source: *; nt = not tested or not shown; ! = not confirmed by another sample. This excerpt belongs to a sample that is enriched for hits.

SMILES	CHOP UPR activ	B2AR ag	CHOP inh	UPR XBP1 act	VLA-4 inh	VLA-4 mod pick
CCCC(=O)NC(=S)Nc1ccc(S(=O)(=O)Nc2ccc(OCC)cc2)cc1	0	24	41	-1	15	nt
CC(C)CCN(C(=O)CCSc1ccc(F)cc1)c1c(N)n(Cc2ccccc2)c(=O)[nH]c1=O	0	2	nt	1	8	nt
COc1ccc(C/C(C)=N/NC(=S)Nc2ccccc2)cc1	0	-1	21	1	-9	nt
COc1ccc(-c2cn[nH]c2-c2ccc(OC)cc2O)cc1	-1	-2	nt	-3	-4	nt
CCOC(=O)c1c(NC(=O)COc2ncnc3sccc23)sc2c1CCC2	0	5	3	0	70*	8
CNC(=O)C(=O)Nc1c(C)cc(C)cc1C	-1	-6	0	-2	43	-4
COc1ccc(-n2c(Cc3cc(=O)[nH]c(=O)[nH]3)nnc2SCC(=O)N2CCCC2)cc1	0	1	-13	-3	-6	nt
CCCC(=O)Nc1cccc2c1CCCC2	-2	6	30	4	8	nt
Cc1nnc(NC(=O)CSc2ccc3nnc(-c4cccnc4)n3n2)s1	-2	nt	22	0	54*	3
Cc1ccc(Cl)cc1NC(=O)C(=O)N/N=C/c1ccc2c(c1)OCO2	1	-6	nt	-2	7	nt
CCN1C(=O)CSC1=NC12CC3CC(CC(C3)C1)C2	-3	4	38	-4	4	nt
CCN(C1CCS(=O)(=O)C1)S(=O)(=O)c1ccc(OC)c(OC)c1 (stereo unspecified)	0	8	nt	-2	2	nt
Cc1c(NC(=O)COc2ncnc3c(Cl)cc(Cl)cc23)c(=O)n(-c2ccccc2)n1C	1	-5	-23	-1	5	3
COc1ccc(Cc2nnc(SC(C)C(=O)Nc3ccc(C(N)=O)cc3)o2)cc1 (stereo unspecified)	2	-8	nt	-2	0	nt
COc1ccc(C2=C/C(=C\c3ccc(OC(C)=O)cc3)C(=O)O2)cc1	1	-1	4	-1	-12	nt
CCC(C(=O)OC)n1cnc2c(nnn2-c2cccc(OC)c2)c1=O (stereo unspecified)	1	2	nt	0	40	-13
Cc1noc(C)c1CSc1ncnc2sc3c(c12)CCCCC3	2	-6	11	-1	42	0
CCn1nc(C)c(NC(=O)Nc2cccc(Cl)c2Cl)c1C	0	-2	9	-2	9	nt
COc1cccc(OC)c1OCCCCc1c(C)n[nH]c1C	-1	6	-6	-2	59*	3
COC(=O)c1ccc(C(=S)N2CCCCC2)cc1	1	1	18	-1	57*	4
O=C(CN1CCN(S(=O)(=O)c2ccc(F)cc2)CC1)c1ccc(O)c(O)c1	10	10	-2	27	-8	nt
COc1ccc(N2CCN(C3CCCN(C(=O)CCN4CCCCO4)C3)CC2)cc1 (stereo unspecified)	-1	-1	nt	-5	nt	nt
COc1ccccc1N(C)S(=O)(=O)c1ccc(C(=O)Nc2cccc(S(=O)(=O)N3CCOCC3)c2)cc1	nt	9	nt	nt	nt	nt
CCCn1c(N)c(N(CCOC)C(=O)CCC2CCCCC2)c(=O)[nH]c1=O	0	10	nt	1	-6	nt
N#Cc1c(-c2ccc(Cl)cc2Cl)nc2n(c1=O)CCS2	0	26	8	-1	92*	-7
SMILES	CHOP UPR activ	B2AR ag	CHOP inh	UPR XBP1 act	VLA-4 inh	VLA-4 mod pick
N=c1n(CCO)c2ccccc2n1CCOc1ccc(Cl)cc1Cl	0	21	7	5	54*	24
O=C(Nc1ccc2cn[nH]c2c1)c1c(Cl)cccc1Cl	-2	7	43	2	13	nt
COc1cccc(CNC(=O)Nc2cccs2)c1	1	-2	20	-8	92*	-1
COc1cc(C(=O)N2CCC(C(=O)Nc3cccc(C(C)=O)c3)CC2)cc(OC)c1OC	-3	22	10	-4	94*	6
COc1ccc(NC(=O)C2CCN(C(=O)c3ccccc3)CC2)c(OC)c1	-1	-9	-14	-2	33	4
CCOC(=O)N1CCN(C(=O)COC(=O)CNC(=O)c2ccc(OCC)c(OCC)c2)CC1	0	-7	nt	-3	nt	nt
CCN1CCN(c2ncnc3c2sc2nc(N4CCOCC4)c4c(c23)CCC4)CC1	nt	-1	nt	nt	nt	nt
CCSc1nc2c(c(=O)[nH]c(=O)n2C)n1CC(O)COc1ccccc1 (stereo unspecified)	-1	5	-14	0	0	nt
O=C(COC(=O)Cc1ccsc1)Nc1ccc(Cl)cn1	-1	-3	nt	2	6	nt
Cc1c(NC(=O)CN2CCN(C(=O)c3ccco3)CC2)c(=O)n(-c2ccccc2)n1C	-2	7	4	0	-3	2
O=c1[nH]c(/C=C\c2cccs2)nc(O)c1[N+](=O)[O-]	0	-3	6	-3	41	nt
CN(C)c1cccc(C(=O)NCc2ccc3c(c2)OCO3)c1	1	2	nt	2	4	nt
CCC(C)C(NC(=O)c1ccc(Cl)cc1)C(=O)O (stereo unspecified)	-1	3	-1	2	93*	3
CCN1CCN(Cc2nnc(-c3ccccc3)o2)CC1	0	4	nt	10	10	nt
CCNC(=O)[C@H]1O[C@@H](n2cnc3c(N)nc(NCCc4ccc(CCC(=O)O)cc4)nc32)C(O)[C@H]1O (stereo partly specified)	nt	nt	-16	nt	nt	nt
CCOc1ccccc1NC(=O)CSc1nncc2ccccc12	2	5	nt	-1	-1	nt
O=C(Cn1cc(C(=O)C2CC2)c2ccccc21)NC1CCCC1	1	-5	-2	2	58*	-4
COC(=O)c1c(C)[nH]c(C(=O)C(C)OC(=O)c2cc(C)oc2C)c1C (stereo unspecified)	0	-4	nt	-3	2	nt
